# The source made the active and inactive calls.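 Rule for the calls, unless noted: active = Her2 level under about 52% in both replicate screens, with viability over 70% of control (limit read from the data); inconclusive = Her2 under the limit in one screen only, or viability under 70%; inactive = Her2 level above the set limit.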
# Experiments:
# [1] = reducers of endogenous Her2 protein level, primary screen, SKBR3 breast tumor cells, AlphaScreen, ATP viability (AID 461); details: 18-24 h, measured here: SKBR3 viability, ATP luminescence, at 10 µM;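 for Her2 level: lower value means less Her2 protein in the cells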;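 for viability: percent of carrier control wells set as 100% viability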
# [2] = molecular target: Receptor tyrosine-protein kinase erbB-2 (Homo sapiens) (UniProt P04626); assay: as above; details: 18-24 h, at 10 µM, stronger effect = lower value
# Sequence of Receptor tyrosine-protein kinase erbB-2 (Homo sapiens) (P04626 whole entry, looked up): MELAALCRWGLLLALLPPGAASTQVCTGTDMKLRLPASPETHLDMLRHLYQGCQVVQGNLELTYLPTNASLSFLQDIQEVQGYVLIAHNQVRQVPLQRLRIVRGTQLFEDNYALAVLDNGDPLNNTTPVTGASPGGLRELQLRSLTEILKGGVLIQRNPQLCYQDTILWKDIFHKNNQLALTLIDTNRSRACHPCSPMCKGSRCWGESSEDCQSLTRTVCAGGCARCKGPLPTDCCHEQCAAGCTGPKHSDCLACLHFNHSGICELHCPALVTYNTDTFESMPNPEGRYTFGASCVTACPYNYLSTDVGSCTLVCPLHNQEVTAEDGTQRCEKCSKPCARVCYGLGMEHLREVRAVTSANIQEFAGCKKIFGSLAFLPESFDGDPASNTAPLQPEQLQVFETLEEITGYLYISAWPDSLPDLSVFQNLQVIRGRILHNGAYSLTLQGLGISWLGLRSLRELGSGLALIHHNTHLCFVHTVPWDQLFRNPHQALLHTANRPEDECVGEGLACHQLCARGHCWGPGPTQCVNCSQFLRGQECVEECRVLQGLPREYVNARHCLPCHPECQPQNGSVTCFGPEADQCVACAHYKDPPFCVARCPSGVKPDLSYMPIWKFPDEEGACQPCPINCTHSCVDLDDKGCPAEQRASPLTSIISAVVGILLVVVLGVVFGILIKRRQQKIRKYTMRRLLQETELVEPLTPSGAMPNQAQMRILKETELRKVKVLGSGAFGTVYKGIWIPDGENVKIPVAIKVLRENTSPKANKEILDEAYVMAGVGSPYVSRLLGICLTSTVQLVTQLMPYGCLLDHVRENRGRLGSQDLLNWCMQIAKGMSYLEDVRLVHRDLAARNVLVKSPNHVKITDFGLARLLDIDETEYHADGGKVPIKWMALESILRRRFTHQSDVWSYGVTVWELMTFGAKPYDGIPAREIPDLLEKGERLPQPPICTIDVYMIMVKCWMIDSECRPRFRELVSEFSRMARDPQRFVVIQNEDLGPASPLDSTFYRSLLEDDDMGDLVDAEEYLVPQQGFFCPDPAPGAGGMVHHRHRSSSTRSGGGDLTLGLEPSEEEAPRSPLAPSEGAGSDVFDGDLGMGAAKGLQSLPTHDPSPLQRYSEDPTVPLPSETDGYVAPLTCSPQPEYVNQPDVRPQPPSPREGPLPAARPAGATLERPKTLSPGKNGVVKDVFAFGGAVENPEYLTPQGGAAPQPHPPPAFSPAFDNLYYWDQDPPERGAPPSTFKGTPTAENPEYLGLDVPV
# [3] = SK-BR-3 cell growth inhibitors, pilot screen, 24 h, human (AID 572;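 active = viability at or below 10% of carrier control in both of two separate runs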;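 note: compound exposure lasted between 18 and 24 h rather than exactly 24 h; 100% = carrier-treated control wells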); details: SK-BR-3 viability, CellTiter-Glo luminescence, at 10 µM, stronger effect = lower value
# [4] = HUVEC growth inhibition – cell-based, human, primary screen (AID 575;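 active = viability at or below 30% in both replicate assays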;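 note: 100% = median of untreated cell wells with 0.1% DMSO on each plate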); details: HUVEC proliferation, CellTiter-Glo luminescence, 72 h; at 10 µM; stronger effect = lower value
# In short: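 Test system: primary human umbilical vein endothelial cells. Quantity: 1250 cells/well. Compound: single 10 µM dose, 0.1% DMSO, from 5x medium stock. Timing: 72 h treatment at 37 °C. Detection: ATP-based CellTiter-Glo luminescent read. Benchmarks: vehicle and MePR control wells. Format: 384-well plates coated with collagen.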
# [5] = growth inhibitors of H69AR lung tumor, primary screen, human, duplicate replicates (AID 580;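 active = viability at or under a set limit in both replicates, limit being median viability minus 3 SD, cut at about 48% in these data, passing the limit was not always enough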;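 note: 100% = mean luminescence of untreated wells and 0% = no signal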); details: H69AR lung tumor cells viability, ATP luminescence, 72 h; at 10 µM; stronger effect = lower value
# [6] = reversal of MRP1-mediated doxorubicin resistance, pilot screen, H69AR cells, doxorubicin co-treatment (AID 601;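 active = viability loss from added drug above about 55%, and viability with drug at most 40%, in both replicates, limit read from the data, passing the limit was not always enough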); details: CellTiter-Glo, 72 h, at 10 µM; for differential viability (reversal): stronger effect = higher value
# [7] = 384-well plate pilot, post-Golgi transport modulator project, inhibition of yeast transport mutant growth (AID 636; in the data active = inhibition above about 31%); details: absorbance 615 nm, about 18 h, stronger effect = higher value
# [8] = growth suppression of yeast trafficking mutant, preliminary HTS, modulators of trafficking downstream of Golgi apparatus project, 1536-format plate, OD 615 nm (AID 637; in the data active = inhibition above about 30%); details: yeast transport mutant growth, absorbance 615 nm, 18 h; stronger effect = higher value
# [9] = H69AR cells + 2 uM doxorubicin, measured here: viability with 2 uM doxorubicin, stronger effect = lower value
# [10] = H69AR cells, compound alone cytotoxicity
SMILES,viability [1],Her2 level [2],viability [3],viability [4],viability [5],differential viability (reversal) ([6]; H69AR cells + 2 uM doxorubicin),"viability [6, 9]","viability [6, 10]",inhibition [7],inhibition [8]
Cn1c(=N)c(S(=O)(=O)c2ccc(Cl)cc2)cc2c(=O)n3ccccc3nc21,110%,106% (inactive),110% (inactive),85.4% (inactive),83.1% (inactive),-3.57% (inactive),86.7%,83.1%,-1.95% (inactive),-1.67% (inactive)
C=CS(=O)(=O)c1ccc(Oc2ccc(S(=O)(=O)C=C)cc2)cc1,243%,21% (active),243% (inactive),97% (inactive),1.27% (active),0.405% (inactive),0.865%,1.27%,-4.67% (inactive),1.77% (inactive)
COc1ccccc1-n1c(SCC(N)=O)nnc1-c1ccccc1,126%,97% (inactive),126% (inactive),88.7% (inactive),87.7% (inactive),-0.18% (inactive),87.8%,87.7%,-7.11% (inactive),1.9% (inactive)
Cc1nc(Nc2nc(=O)c3ccccc3n2C)nc2c(C)cccc12,122%,98% (inactive),122% (inactive),89.5% (inactive),86.1% (inactive),-12.9% (inactive),99%,86.1%,-2.89% (inactive),2.54% (inactive)
COc1cccc(Cn2c(OCC3CCCO3)nc3c2c(=O)n(C)c(=O)n3C)c1 (stereo not given),86.5%,86% (inactive),86.5% (inactive),104% (inactive),101% (inactive),-0.075% (inactive),101%,101%,-2.11% (inactive),3.77% (inactive)
CCN(C(=O)Cc1c(C(=O)O)[nH]c2ccccc12)c1cc(OC)ccc1OC,112%,84% (inactive),112% (inactive),94.1% (inactive),92.7% (inactive),-2.61% (inactive),95.3%,92.7%,-6.62% (inactive),4.5% (inactive)
Cc1noc(C)c1COC(=O)c1ccccc1Oc1ccccc1,91%,106% (inactive),91% (inactive),79.1% (inactive),96.5% (inactive),26.8% (inactive),69.8%,96.5%,-3.25% (inactive),-5.56% (inactive)
c1ccc(-n2nnnc2OCCOc2nnnn2-c2ccccc2)cc1,92%,106% (inactive),92% (inactive),82.2% (inactive),80.4% (inactive),-6.12% (inactive),86.5%,80.4%,-2.24% (inactive),9.18% (inactive)
O=C(CN1C(=O)CCSc2ccccc21)Nc1ccccc1,113%,94% (inactive),113% (inactive),111% (inactive),104% (inactive),15.9% (inactive),88.2%,104%,-7.67% (inactive),-7.78% (inactive)
Cc1[nH]c(=O)[nH]c(=O)c1S(=O)(=O)N1c2ccc(F)cc2CCC1C (stereo not given),97.5%,90% (inactive),97.5% (inactive),100% (inactive),95.7% (inactive),-3.9% (inactive),99.6%,95.7%,-6.97% (inactive),3.17% (inactive)
O=C(CCC(=O)OCCCC(F)(F)C(F)(F)F)NC1CCCCC1,123%,112% (inactive),123% (inactive),112% (inactive),95.3% (inactive),3.4% (inactive),91.9%,95.3%,-5.47% (inactive),-3.23% (inactive)
O=C1CN(C(=O)COC(=O)c2ccccc2NC(=O)c2ccco2)c2ccccc2N1,94%,106% (inactive),94% (inactive),97.3% (inactive),83.6% (inactive),-14.1% (inactive),97.6%,83.6%,-5.95% (inactive),-0.49% (inactive)
Cc1ccc(CCC(=O)Nc2ccc(S(N)(=O)=O)cc2)o1,87.5%,116% (inactive),87.5% (inactive),98.4% (inactive),109% (inactive),7.87% (inactive),101%,109%,1.33% (inactive),6.23% (inactive)
Cc1ccc(NC(=O)CNc2cccc(C)c2C)c(C)c1,106%,86.5% (inactive),106% (inactive),98.3% (inactive),79.2% (inactive),10.1% (inactive),69%,79.2%,-0.53% (inactive),-1.45% (inactive)
c1ccc(-c2nnc(CN3CCC4(CC3)OCCO4)o2)cc1,110%,91.5% (inactive),110% (inactive),96.9% (inactive),98.7% (inactive),8.52% (inactive),90.2%,98.7%,-0.79% (inactive),14.5% (inactive)
Cc1cccc(CCNC(=O)C2CCCN(S(=O)(=O)c3cnc[nH]3)C2)c1 (stereo not given),99.5%,106% (inactive),99.5% (inactive),103% (inactive),89.4% (inactive),3.16% (inactive),86.2%,89.4%,-4.93% (inactive),-1.97% (inactive)
O=C(CCN1C(=O)COc2ccccc21)NCCCN1CCN(c2ccccc2F)CC1,105%,118% (inactive),105% (inactive),90.6% (inactive),84.6% (inactive),5.56% (inactive),79%,84.6%,-3.64% (inactive),-2.5% (inactive)
COC(=O)C(C)C1Sc2ccccc2NC1=O (stereo not given),121%,100% (inactive),121% (inactive),119% (inactive),93.9% (inactive),12.1% (inactive),81.8%,93.9%,-7.7% (inactive),2.83% (inactive)
Cn1c(SCc2ccc3c(c2)OCO3)nnc1-c1ccccc1,99.5%,108% (inactive),99.5% (inactive),99.1% (inactive),96.2% (inactive),11.7% (inactive),84.4%,96.2%,1.45% (inactive),-1.11% (inactive)
Cc1nc2c3cnn(-c4ccccc4)c3ncn2n1,104%,86% (inactive),104% (inactive),79.6% (inactive),96.7% (inactive),14.2% (inactive),82.5%,96.7%,-3.87% (inactive),1.64% (inactive)
COc1ccc(Cl)cc1N1CC(c2nc3ccccc3[nH]2)CC1=O (stereo not given),97.5%,104% (inactive),97.5% (inactive),98% (inactive),104% (inactive),7.82% (inactive),96.3%,104%,-3.21% (inactive),2.17% (inactive)
CC(=O)N1CCC2(CC1)CC(=O)c1cc(OCC(=O)NCc3ccc(C)cc3)ccc1O2,97%,84% (inactive),97% (inactive),99.4% (inactive),90% (inactive),-0.255% (inactive),90.3%,90%,-2.76% (inactive),0.91% (inactive)
COc1ccc(N2C(N)=C(C#N)C(c3cccnc3)C3=C2CC(C)(C)CC3=O)cc1 (stereo not given),106%,90% (inactive),106% (inactive),79.5% (inactive),20.6% (active),-3% (inactive),23.6%,20.6%,-8.9% (inactive),0.32% (inactive)
CCCCn1c(CN2CCN(c3cccc(Cl)c3)CC2)nc2c1c(=O)n(C)c(=O)n2C,111%,75% (inactive),111% (inactive),66.9% (inactive),74.7% (inactive),50.2% (inactive),24.5%,74.7%,-4.74% (inactive),6.07% (inactive)
COc1cc(OC)cc(C(=O)N2c3ccc(F)cc3CCC2C)c1 (stereo not given),94.5%,89% (inactive),94.5% (inactive),112% (inactive),97.5% (inactive),6.82% (inactive),90.7%,97.5%,-0.14% (inactive),-3.02% (inactive)
C=CCn1c(C)cc(C(=O)CSc2nc3ccccc3o2)c1C,108%,72.5% (inactive),108% (inactive),81.2% (inactive),95.6% (inactive),10% (inactive),85.6%,95.6%,-2.84% (inactive),-3.33% (inactive)
CCCCNc1cc(C)oc(=O)c1C(C)=O,94.5%,107% (inactive),94.5% (inactive),105% (inactive),97.9% (inactive),7% (inactive),90.9%,97.9%,-4.86% (inactive),3.28% (inactive)
CS(=O)(=O)C1=C(O)C(=O)N(c2ccccc2)C1c1ccccc1 (stereo not given),109%,106% (inactive),109% (inactive),104% (inactive),105% (inactive),10.3% (inactive),94.4%,105%,-4.73% (inactive),0.33% (inactive)

# From PubChem BioAssay
